Calls of active or inactive are those of the source. The calls are words filed in the database; no cut-off is given here.
How the values were obtained:
[1] = target: Cruzipain (Trypanosoma cruzi) (UniProt P25779); assay: Inhibition of recombinant Trypanosoma cruzi cruzain at 10 uM using Z-FR-AMC as substrate preincubated for 10 mins followed by substrate addition and measured at 12 sec interval for 5 mins by fluorimetric analysis relative to control; settings: time 15.0 min
Procedure, shortened: (§1)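 Recombinant rhodesain or cruzain (1 nM) in 0.1 M sodium acetate pH 5.5, 0.01% Triton X-100, 1 mM β-mercaptoethanol. Compound at a single concentration, either without or after 10 min enzyme pre-incubation. Z-FR-AMC 2.5 µM, read at 340/440 nm every 12 s for 5 min. Inhibition is relative to DMSO, with E-64 as positive control. Done in duplicate (primary screen) or triplicate.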

[2] = target: Cruzipain (Trypanosoma cruzi) (UniProt P25779); assay: Inhibition of recombinant Trypanosoma cruzi cruzain at 300 uM using Z-FR-AMC as substrate and measured at 12 sec interval for 5 mins without preincubation by fluorimetric analysis relative to control; procedure, shortened: as §1
[3] = target: Cruzipain (Trypanosoma cruzi) (UniProt P25779); assay: Inhibition of recombinant Trypanosoma cruzi cruzain at 300 uM using Z-FR-AMC as substrate preincubated for 10 mins followed by substrate addition and measured at 12 sec interval for 5 mins by fluorimetric analysis relative to control; settings: time 15.0 min; procedure, shortened: as §1
[4] = target: T1, Rhodesain (Trypanosoma brucei rhodesiense, UniProt Q95PM0); assay: Inhibition of recombinant Trypanosoma brucei rhodesain expressed in Pichia pastoris using Z-FR-AMC as substrate and measured at 12 sec interval for 5 mins without preincubation by fluorimetric analysis
T1 sequence (Q95PM0 whole entry): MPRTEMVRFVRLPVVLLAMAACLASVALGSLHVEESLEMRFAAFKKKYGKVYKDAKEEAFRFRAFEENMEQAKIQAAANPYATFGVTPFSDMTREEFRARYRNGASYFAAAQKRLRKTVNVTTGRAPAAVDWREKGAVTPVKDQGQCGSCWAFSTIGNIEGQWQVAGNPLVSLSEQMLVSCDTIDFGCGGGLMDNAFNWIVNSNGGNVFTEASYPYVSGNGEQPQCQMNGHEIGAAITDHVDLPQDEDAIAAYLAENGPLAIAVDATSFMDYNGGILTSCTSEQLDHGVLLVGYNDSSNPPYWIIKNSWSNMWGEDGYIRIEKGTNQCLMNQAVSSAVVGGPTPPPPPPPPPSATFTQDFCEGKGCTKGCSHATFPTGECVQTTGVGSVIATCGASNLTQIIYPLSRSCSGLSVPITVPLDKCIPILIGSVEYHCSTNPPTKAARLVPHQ
Procedure, shortened: (§2)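 Rhodesain (1 nM) with Z-FR-AMC (2.5 µM) in 0.1 M sodium acetate pH 5.5, 0.01% Triton X-100, 1 mM β-mercaptoethanol, with or without 10 min enzyme-compound pre-incubation. Fluorescence read at 340/440 nm. IC50 by four-parameter nonlinear regression from at least six concentrations in triplicate, with at least two independent runs. Mean ± SEM reported.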

[5] = target: Cruzipain (Trypanosoma cruzi) (UniProt P25779); assay: Inhibition of recombinant Trypanosoma cruzi cruzain at 100 uM preincubated for 10 mins in presence of 0.01% Triton X-100 relative to control
Procedure, shortened: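 To test detergent sensitivity, cruzain was pre-incubated 10 min at room temperature with compound with no Triton X-100, 0.01% or 0.1% Triton X-100. Cleavage of Z-FR-AMC was then followed at pH 5.5 in acetate buffer. Percent inhibition was compared across detergent levels.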

[6] = target: Cruzipain (Trypanosoma cruzi) (UniProt P25779); assay: Inhibition of recombinant Trypanosoma cruzi cruzain at 100 uM preincubated with BSA for 5 mins followed by incubation with enzyme for 5 mins followed by substrate addition relative to control; settings: time 10.0 min
Procedure, shortened: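 For BSA sensitivity, compound was held 5 min with BSA (2 mg/mL in 0.001% Triton X-100), then 5 min with 1 nM cruzain, before substrate was added and activity monitored. Parallel runs omitted BSA under otherwise identical conditions.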

[7] = target: T2, Cruzipain (Trypanosoma cruzi, UniProt P25779); assay: Competitive inhibition of recombinant Trypanosoma cruzi cruzain by Lineweaver-Burk plot analysis
T2 sequence (P25779 whole entry): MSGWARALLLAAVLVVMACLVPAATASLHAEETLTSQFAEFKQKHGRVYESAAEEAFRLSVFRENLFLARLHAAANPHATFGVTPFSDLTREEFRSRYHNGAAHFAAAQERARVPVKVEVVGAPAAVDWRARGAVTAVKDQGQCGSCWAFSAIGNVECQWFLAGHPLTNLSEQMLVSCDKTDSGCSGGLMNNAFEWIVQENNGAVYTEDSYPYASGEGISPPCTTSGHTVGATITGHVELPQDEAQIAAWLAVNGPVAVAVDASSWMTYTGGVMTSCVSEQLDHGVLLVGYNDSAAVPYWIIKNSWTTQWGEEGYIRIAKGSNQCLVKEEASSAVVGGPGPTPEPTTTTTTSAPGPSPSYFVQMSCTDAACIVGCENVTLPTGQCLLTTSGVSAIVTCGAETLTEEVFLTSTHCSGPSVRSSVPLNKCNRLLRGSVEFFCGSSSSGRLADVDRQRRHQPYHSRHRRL
Procedure, shortened: (§3)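 Cruzain (recombinant, 1 nM) in 0.1 M sodium acetate pH 5.5 with 0.01% Triton X-100 and 1 mM β-mercaptoethanol; Z-FR-AMC 2.5 µM, read at 340/440 nm every 12 s for 5 min, with or without 10 min enzyme–compound pre-incubation. […] For mechanism and Ki, 0.3–20.0 µM substrate and five inhibitor levels were used, with Lineweaver-Burk plots.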

[8] = tested on: Trypanosoma brucei brucei; assay: Trypanocidal activity against Trypanosoma brucei brucei Squib 427 assessed as reduction in parasite viability; assay type: functional, organism-based
[9] = tested on: Trypanosoma cruzi; assay: Trypanocidal activity against Trypanosoma cruzi Y strain trypomastigotes infected in C57BL/6 mouse peritoneal macrophage assessed as reduction in number of trypomastigotes release and measured after day 3 to day 11 post-infection by Neubauer chamber method; assay type: functional, organism-based; settings: time 11.0 day
Procedure, shortened: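 Thioglycolate-elicited peritoneal macrophages from female C57BL/6 mice, 2 × 10^5/well, infected 2 h at 37°C with Y strain trypomastigotes at 5:1 (parasite:cell) and washed. They were then held with compound (3.125–50 µM) or IFN-γ 100 ng/mL. Trypomastigotes released into the supernatant were counted in a Neubauer chamber at several days after infection. Three independent experiments, each in triplicate.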

[10] = tested on: Peritoneal macrophage; assay: Cytotoxicity against C57BL/6 mouse peritoneal macrophages assessed as reduction in cell viability at 3.125 uM measured after 24 hrs by LDH release assay; assay type: cell-based
Procedure, shortened: (§4)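 Thioglycolate-elicited peritoneal macrophages from female C57BL/6 mice, 2 × 10^5/well, infected or not with T. cruzi Y trypomastigotes (5:1, 2 h). Either the cells got 3.125–50 µM compound or IFN-γ 100 ng/mL, or the parasites were pre-treated 1 h at 3.125 µM. LDH in supernatant measured at 24 h. Three experiments in triplicate.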

[11] = tested on: Trypanosoma cruzi; assay: Trypanocidal activity against Trypanosoma cruzi Y strain trypomastigotes pretreated with compound at 3.125 uM infected in macrophage assessed as reduction in number of trypomastigotes release measured after 7 days by Neubauer chamber method; assay type: functional, Peritoneal macrophage; parameters: scale not given: the % may be the effect or the level left; settings: time 7 day
Procedure, shortened: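 Y strain trypomastigotes (1×10^6/mL) were incubated 1 h at 37°C in RPMIc with compound at 3.125 µM or medium alone. They were then pelleted, recounted and used to infect C57BL/6 peritoneal macrophages at 5:1 (parasite:cell) for 2 h. Trypomastigotes released into the supernatant were counted in a Neubauer chamber at 5, 7, 9 and 11 days. Three independent experiments, each in triplicate.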

[12] = tested on: Peritoneal macrophage; assay: Cytotoxicity against C57BL/6 mouse peritoneal macrophage cells infected with 3.125 uM compound pretreated trypomastigotes and measured after 24 hrs by LDH release assay; assay type: cell-based; procedure, shortened: as §4
[13] = tested on: Peritoneal macrophage; assay: Effect on nitric oxide production in Trypanosoma cruzi Y strain trypomastigotes infected in C57BL/6 mouse peritoneal macrophage measured after 11 days by Griess reagent based assay; assay type: functional, tissue-based; settings: time 11.0 day
Procedure, shortened: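 Peritoneal macrophages from C57BL/6 mice, infected with T. cruzi Y trypomastigotes at 5:1 for 2 h and/or stimulated with compound or IFN-γ. Supernatant taken 11 days later and mixed with Griess reagent for 10 min. Absorbance read at 540 nm to give nitrite. Three independent experiments in triplicate.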

[14] = target: cathepsin B (Rattus norvegicus, UniProt P00787); assay: Inhibition of rat cathepsin B at 100 uM using Z-FR-AMC as substrate preincubated for 5 mins followed by substrate addition and measured after 15 mins by microplate reader based assay relative to control; settings: probe Z-FR-AMC
Chain of cathepsin B (P00787 whole entry): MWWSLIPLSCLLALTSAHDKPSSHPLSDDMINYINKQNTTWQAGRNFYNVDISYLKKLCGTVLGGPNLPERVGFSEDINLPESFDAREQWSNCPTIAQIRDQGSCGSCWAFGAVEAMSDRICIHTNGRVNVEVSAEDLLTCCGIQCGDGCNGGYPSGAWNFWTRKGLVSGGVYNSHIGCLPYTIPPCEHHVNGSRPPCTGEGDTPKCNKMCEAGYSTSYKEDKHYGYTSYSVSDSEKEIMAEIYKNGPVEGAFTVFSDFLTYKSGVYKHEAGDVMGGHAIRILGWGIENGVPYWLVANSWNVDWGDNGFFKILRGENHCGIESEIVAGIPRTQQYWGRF

[15] = target: T2, Cruzipain; assay: Inhibition of recombinant Trypanosoma cruzi cruzain using Z-FR-AMC as substrate preincubated for 10 mins followed by substrate addition and measured at 12 sec interval for 5 mins by fluorimetric analysis; procedure, shortened: as §3
[16] = target: T1, Rhodesain; assay: Inhibition of recombinant Trypanosoma brucei rhodesain expressed in Pichia pastoris using Z-FR-AMC as substrate preincubated for 10 mins followed by substrate addition and measured at 12 sec interval for 5 mins by fluorimetric analysis; procedure, shortened: as §2
[17] = target: T1, Rhodesain; assay: Mixed inhibition of recombinant Trypanosoma brucei rhodesain expressed in Pichia pastoris by Lineweaver-Burk plot analysis
Procedure, shortened: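 Rhodesain rates were measured at six or more Z-FR-AMC levels (0.3–20.0 µM) and five inhibitor levels, in pH 5.5 acetate buffer with 0.01% Triton X-100 and 1 mM β-mercaptoethanol. Read at 340/440 nm. Mechanism and Ki come from Michaelis–Menten nonlinear fits and Lineweaver–Burk linear regression.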

Chain of Cruzipain (Trypanosoma cruzi) (P25779 123-467 limits assumed): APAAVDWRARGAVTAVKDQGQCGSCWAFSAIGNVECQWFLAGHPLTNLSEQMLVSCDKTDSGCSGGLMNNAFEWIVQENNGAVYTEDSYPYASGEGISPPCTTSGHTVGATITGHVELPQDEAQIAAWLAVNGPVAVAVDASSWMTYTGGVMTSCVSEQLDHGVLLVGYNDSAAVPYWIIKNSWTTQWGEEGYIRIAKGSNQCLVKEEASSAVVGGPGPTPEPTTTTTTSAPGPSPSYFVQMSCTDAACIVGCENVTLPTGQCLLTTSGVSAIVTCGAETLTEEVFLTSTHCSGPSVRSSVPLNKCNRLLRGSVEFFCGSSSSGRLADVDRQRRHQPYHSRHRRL

SMILES | inhibition [1] | inhibition [2] | inhibition [3] | IC50 [4] | inhibition [5] | inhibition [6] | Ki [7] | IC50 [8] | Activity [9] | Activity [10] | Activity [11] | Activity [12] | Activity [13] | inhibition at 0.25 h, 100 µM [14] | IC50 [15] | IC50 [16] | Ki [17]
Cl.Cl.Clc1cc(Br)ccc1-c1ccc(CNCC2CCNCC2)o1 | 15% | 78% | 84% | 53 µM | 67.1% | 90.1% | 3 µM | 0.1 µM | Dose-dependent effect | Non-Toxic | 60% | 30% | inactive | 3.2% | – | – | –
Cn1c(=O)n(C)c2cc(CNCCNc3ccnc4cc(Cl)ccc34)ccc21 | 18% | 75% | 80% | – | 74.8% | 87.8% | – | – | – | – | – | – | – | 11.7% | 51 µM | 38 µM | 10 µM

Reference: ChEMBL document CHEMBL4665666, “Discovery and characterization of trypanocidal cysteine protease inhibitors from the 'malaria box'” (Eur J Med Chem, 2019)
